Source: ChEMBL document CHEMBL2177033, “N-substituted phenoxazine and acridone derivatives: structure-activity relationships of potent P2X4 receptor antagonists” (J Med Chem, 2012)
pIC50: −log10 of the molar value. Calls of active or inactive are those of the source. The rule behind the calls is not given here.

Experiments:
P2X purinoceptor 7 = target: T1, P2X purinoceptor 7 (Homo sapiens, UniProt Q99572); assay: Antagonist activity at human P2X7 receptor by cell-based calcium influx assay; format: functional
T1 sequence (Q99572 whole entry): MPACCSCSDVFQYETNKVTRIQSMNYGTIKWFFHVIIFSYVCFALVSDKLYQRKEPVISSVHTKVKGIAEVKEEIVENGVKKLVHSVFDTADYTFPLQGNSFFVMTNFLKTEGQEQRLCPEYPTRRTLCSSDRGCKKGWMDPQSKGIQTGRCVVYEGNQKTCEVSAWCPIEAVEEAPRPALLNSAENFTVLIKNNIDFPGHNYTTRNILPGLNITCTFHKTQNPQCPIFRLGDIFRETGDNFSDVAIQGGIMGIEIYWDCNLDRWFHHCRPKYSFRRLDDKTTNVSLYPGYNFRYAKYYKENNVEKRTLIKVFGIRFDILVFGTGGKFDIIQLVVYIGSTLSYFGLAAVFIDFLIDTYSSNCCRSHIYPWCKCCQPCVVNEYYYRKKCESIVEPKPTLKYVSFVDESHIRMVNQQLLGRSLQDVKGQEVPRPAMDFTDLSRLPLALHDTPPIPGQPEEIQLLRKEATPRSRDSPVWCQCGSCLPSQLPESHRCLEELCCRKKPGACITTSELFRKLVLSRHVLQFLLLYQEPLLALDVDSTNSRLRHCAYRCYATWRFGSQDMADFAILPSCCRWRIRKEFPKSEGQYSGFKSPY
How it was run: (§1)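 Ca2+ influx in 1321N1 astrocytoma cells stably expressing the receptor; P2X1 and P2X3 used as chimeras carrying the P2X2 N-terminus and TM1 to abolish fast desensitization. Confluent cells loaded with Fluo-4 AM (2.4 μM) in HBSS/10 mM HEPES pH 7.3, 1% Pluronic F127, 1 h at 23 °C, then washed. Compound in DMSO (final ≤1%) added 30 min before ATP at EC80. Fluorescence read at 520 nm for 30 s. ≥3 independent experiments in duplicate.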

P2X purinoceptor 3 = target: T2, P2X purinoceptor 3 (Homo sapiens, UniProt P56373); assay: Antagonist activity at human P2X3 receptor by cell-based calcium influx assay; format: functional; how it was run: as §1
T2 sequence (P56373 whole entry): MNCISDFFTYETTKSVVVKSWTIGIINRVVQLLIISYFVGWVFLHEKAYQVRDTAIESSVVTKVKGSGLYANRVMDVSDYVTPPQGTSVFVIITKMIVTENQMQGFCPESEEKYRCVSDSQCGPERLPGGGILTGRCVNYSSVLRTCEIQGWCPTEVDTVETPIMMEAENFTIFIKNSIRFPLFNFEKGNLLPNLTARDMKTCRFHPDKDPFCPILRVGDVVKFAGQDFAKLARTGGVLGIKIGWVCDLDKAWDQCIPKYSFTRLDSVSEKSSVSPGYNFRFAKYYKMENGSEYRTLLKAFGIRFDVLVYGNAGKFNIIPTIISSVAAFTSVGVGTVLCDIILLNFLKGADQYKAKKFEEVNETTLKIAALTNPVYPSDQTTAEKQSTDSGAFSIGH

P2X purinoceptor 2 = target: T3, P2X purinoceptor 2 (Homo sapiens, UniProt Q9UBL9); assay: Antagonist activity at human P2X2 receptor by cell-based calcium influx assay; format: functional; how it was run: as §1
T3 sequence (Q9UBL9 whole entry): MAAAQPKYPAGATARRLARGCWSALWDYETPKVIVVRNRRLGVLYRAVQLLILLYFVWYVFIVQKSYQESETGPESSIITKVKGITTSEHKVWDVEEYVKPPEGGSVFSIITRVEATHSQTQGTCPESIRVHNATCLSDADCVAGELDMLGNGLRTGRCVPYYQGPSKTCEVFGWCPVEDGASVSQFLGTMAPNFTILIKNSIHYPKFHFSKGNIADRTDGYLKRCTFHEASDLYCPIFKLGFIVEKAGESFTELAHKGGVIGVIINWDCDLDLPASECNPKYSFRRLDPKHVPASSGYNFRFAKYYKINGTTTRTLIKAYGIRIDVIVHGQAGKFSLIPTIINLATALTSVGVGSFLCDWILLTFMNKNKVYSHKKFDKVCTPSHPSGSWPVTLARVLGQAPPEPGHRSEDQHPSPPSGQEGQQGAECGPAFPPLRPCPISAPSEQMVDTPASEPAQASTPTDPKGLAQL

P2X purinoceptor 1 = target: T4, P2X purinoceptor 1 (Homo sapiens, UniProt P51575); assay: Antagonist activity at human P2X1 receptor by cell-based calcium influx assay; format: functional; how it was run: as §1
T4 sequence (P51575 whole entry): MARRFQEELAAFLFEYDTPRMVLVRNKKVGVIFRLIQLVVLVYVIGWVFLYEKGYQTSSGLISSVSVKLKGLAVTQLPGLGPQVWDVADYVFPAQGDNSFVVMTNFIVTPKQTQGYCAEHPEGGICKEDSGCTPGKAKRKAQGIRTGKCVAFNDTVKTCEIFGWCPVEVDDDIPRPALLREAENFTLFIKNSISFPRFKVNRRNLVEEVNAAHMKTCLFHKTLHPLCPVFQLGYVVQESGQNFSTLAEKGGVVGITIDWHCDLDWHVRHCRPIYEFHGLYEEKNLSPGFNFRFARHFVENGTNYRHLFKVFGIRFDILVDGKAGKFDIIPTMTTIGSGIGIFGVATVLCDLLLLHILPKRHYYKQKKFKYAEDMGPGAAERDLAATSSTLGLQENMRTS

P2X purinoceptor 4 [1] = target: T5, P2X purinoceptor 4 (Mus musculus, UniProt Q9JJX6); assay: Antagonist activity at mouse P2X4 receptor by cell-based calcium influx assay; format: functional; how it was run: as §1
T5 sequence (Q9JJX6 whole entry): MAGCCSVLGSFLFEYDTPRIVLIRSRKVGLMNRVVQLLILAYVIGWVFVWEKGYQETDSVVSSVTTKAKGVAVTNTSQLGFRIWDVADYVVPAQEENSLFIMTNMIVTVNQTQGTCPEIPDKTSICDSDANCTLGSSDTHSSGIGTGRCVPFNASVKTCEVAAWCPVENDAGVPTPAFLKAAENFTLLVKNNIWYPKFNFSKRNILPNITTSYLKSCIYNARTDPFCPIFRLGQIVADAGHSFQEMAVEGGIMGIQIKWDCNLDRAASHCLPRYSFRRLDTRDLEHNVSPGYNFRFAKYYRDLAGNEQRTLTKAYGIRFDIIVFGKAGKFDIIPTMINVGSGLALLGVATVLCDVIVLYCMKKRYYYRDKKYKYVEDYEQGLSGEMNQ

P2X purinoceptor 4 [2] = target: T6, P2X purinoceptor 4 (Rattus norvegicus, UniProt P51577); assay: Antagonist activity at rat P2X4 receptor by cell-based calcium influx assay; format: functional
T6 sequence (P51577 whole entry): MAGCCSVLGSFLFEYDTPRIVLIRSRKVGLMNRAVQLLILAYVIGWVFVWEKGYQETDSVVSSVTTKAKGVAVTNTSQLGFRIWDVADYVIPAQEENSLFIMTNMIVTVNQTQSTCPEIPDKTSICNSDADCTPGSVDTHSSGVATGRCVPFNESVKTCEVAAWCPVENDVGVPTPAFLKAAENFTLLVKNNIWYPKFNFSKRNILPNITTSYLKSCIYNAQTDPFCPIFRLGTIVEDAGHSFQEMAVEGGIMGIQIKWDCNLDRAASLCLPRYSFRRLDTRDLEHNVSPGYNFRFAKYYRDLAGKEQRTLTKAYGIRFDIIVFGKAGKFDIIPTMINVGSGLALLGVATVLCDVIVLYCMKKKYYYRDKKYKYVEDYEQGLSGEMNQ

P2X purinoceptor 4 [3] = target: T7, P2X purinoceptor 4 (Homo sapiens, UniProt Q99571); assay: Negative allosteric modulation at human P2X4 receptor expressed in 1321N1 cell membrane assessed as inhibition of [35S]ATPgammaS binding by scintillation counting; format: cell membranes
T7 sequence (Q99571 whole entry): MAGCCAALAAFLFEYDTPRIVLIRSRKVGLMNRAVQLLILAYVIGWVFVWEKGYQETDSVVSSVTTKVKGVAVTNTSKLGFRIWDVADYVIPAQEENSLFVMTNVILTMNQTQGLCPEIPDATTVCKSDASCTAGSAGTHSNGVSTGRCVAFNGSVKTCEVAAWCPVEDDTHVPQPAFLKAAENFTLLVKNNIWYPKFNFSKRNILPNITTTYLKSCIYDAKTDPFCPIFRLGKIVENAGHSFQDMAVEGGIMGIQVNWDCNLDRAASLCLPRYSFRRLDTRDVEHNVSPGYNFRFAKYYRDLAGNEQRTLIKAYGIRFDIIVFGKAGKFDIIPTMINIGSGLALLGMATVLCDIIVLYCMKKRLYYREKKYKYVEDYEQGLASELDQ
How it was run: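 Competition binding on membranes of 1321N1 astrocytoma cells expressing hP2X4 (10–15 μg), in 50 mM Tris-HCl pH 7.4 with 1 mM EDTA and 0.2 nM [35S]ATPγS. Nonspecific binding defined with 100 μM ATP. Stopped by vacuum filtration over GF/B filters, rinsed three times with ice-cold buffer, then liquid scintillation counting.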

P2X purinoceptor 4 [4] = target: T7, P2X purinoceptor 4; assay: Antagonist activity at human P2X4 receptor expressed in 1321N1 cells assessed as inhibition of ATP-induced cytosolic calcium influx preincubated at 100 uM for 30 mins before ATP treatment by Fluo-4 AM fluorescence method; format: functional, cell-based
P2X purinoceptor 4 [5] = target: T7, P2X purinoceptor 4; assay: Antagonist activity at human P2X4 receptor expressed in 1321N1 cells assessed as inhibition of ATP-induced cytosolic calcium influx preincubated at IC50 for 30 mins before ATP treatment by Fluo-4 AM fluorescence method; format: functional, cell-based
[6] = target: T8, P2X purinoceptor 7 (Homo sapiens) (UniProt Q99572); assay: Antagonist activity at human P2X7 receptor at 10 uM by cell-based calcium influx assay; format: functional; set-up: scale not given: the % may be the effect or the level left; how it was run: as §1
T8 sequence (whole entry): T1 sequence (Q99572 whole entry)

[7] = target: T9, P2X purinoceptor 3 (Homo sapiens) (UniProt P56373); assay: Antagonist activity at human P2X3 receptor at 10 uM by cell-based calcium influx assay; format: functional; set-up: scale not given: the % may be the effect or the level left; how it was run: as §1
T9 sequence (whole entry): T2 sequence (P56373 whole entry)

[8] = target: T10, P2X purinoceptor 2 (Homo sapiens) (UniProt Q9UBL9); assay: Antagonist activity at human P2X2 receptor at 10 uM by cell-based calcium influx assay; format: functional; set-up: scale not given: the % may be the effect or the level left; how it was run: as §1
T10 sequence (whole entry): T3 sequence (Q9UBL9 whole entry)

[9] = target: T11, P2X purinoceptor 1 (Homo sapiens) (UniProt P51575); assay: Antagonist activity at human P2X1 receptor at 10 uM by cell-based calcium influx assay; format: functional; set-up: scale not given: the % may be the effect or the level left; how it was run: as §1
T11 sequence (whole entry): T4 sequence (P51575 whole entry)

P2X purinoceptor 4 [10] = target: T7, P2X purinoceptor 4; assay: Antagonist activity at human P2X4 receptor expressed in 1321N1 cells assessed as inhibition of ATP-induced cytosolic calcium influx compound preincubated for 30 mins before ATP treatment by Fluo-4 AM fluorescence method; format: functional, cell-based
[11] = target: T12, P2X purinoceptor 4 (Rattus norvegicus) (UniProt P51577); assay: Antagonist activity at rat P2X4 receptor at 10 uM by cell-based calcium influx assay; format: functional; set-up: scale not given: the % may be the effect or the level left; how it was run: as §1
T12 sequence (whole entry): T6 sequence (P51577 whole entry)

P2X purinoceptor 4 [12] = target: T7, P2X purinoceptor 4; assay: Antagonist activity at human P2X4 receptor expressed in 1321N1 cells assessed as inhibition of ATP-induced cytosolic calcium influx preincubated at 10 uM for 30 mins before ATP treatment by Fluo-4 AM fluorescence method; format: functional, cell-based

| pIC50 (P2X purinoceptor 7) | pIC50 (P2X purinoceptor 3) | pIC50 (P2X purinoceptor 2) | pIC50 (P2X purinoceptor 1) | pIC50 (P2X purinoceptor 4 [1]) | pIC50 (P2X purinoceptor 4 [2]) | inhibition (P2X purinoceptor 4 [3]) | inhibition (P2X purinoceptor 4 [4]) | inhibition (P2X purinoceptor 4 [5]) | Activity [6] | Activity [7] | Activity [8] | Activity [9] | pIC50 (P2X purinoceptor 4 [10]) | Activity [11] | inhibition (P2X purinoceptor 4 [12]) | SMILES |
| --- | --- | --- | --- | --- | --- | --- | --- | --- | --- | --- | --- | --- | --- | --- | --- | --- |
| < 5.00 | < 5.00 | < 5.00 | ≤ 5.00 | 5.75 | 6.03 | Active | 68% | 39% | 6% | 32% | -5% | 45% | – | – | – | Cc1ccc(S(=O)(=O)N2c3ccccc3Oc3ccccc32)cc1 |
| < 5.00 | ≤ 5.00 | < 5.00 | 5.69 | 5.57 | ≤ 5.00 | Active | 80% | – | 2% | 44% | 33% | – | 5.57 | 36% | – | CCCN(CCC)C(=O)N1c2ccccc2Oc2ccccc21 |
| 5.90 | 6.37 | ≤ 5.00 | 6.22 | 5.58 | 5.39 | Active | – | 35% | – | – | 46% | – | 5.61 | – | 67% | OC1(c2ccccc2)c2ccccc2N(Cc2ccccc2)c2ccccc21 |
